These results are taken from ChEMBL document CHEMBL1131493, “Inhibitors of farnesyl protein transferase. 4-Amido, 4-carbamoyl, and 4-carboxamido derivatives of 1-(8-chloro-6,11-dihydro-5H-benzo[5,6]- cyclohepta[1,2-b]pyridin-11-yl)piperazine and 1-(3-bromo-8-chloro-6,11- dihydro-5H-benzo[5,6]cyclohepta[1,2-b]pyridin-11-yl)piperazine” (J Med Chem, 1998).

A value given as a limit tells only on which side of the number the result lay.

The target of data set [1] is T1, Protein farnesyltransferase (Homo sapiens, UniProt P49354+P49356). The experiment in a line: In vitro inhibition of farnesyltransferase farnesylation of the H-ras oncogene. The data set is classed as protein-complex assay.
Data set [2] is described as follows: In vivo antitumor efficacy after peroral dose of 25 mg/kg expressed as duration for which compound was present above IC50. Type of data set: ADME, organism-based. Also on record: dose 25 mg/kg, route oral. The conditions noted are these: po. The essentials:
(§1)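 Serum pharmacokinetics in nude mice or cynomolgus monkeys after oral (po) or iv dosing. Compounds were given as hydrochloride salts in 20% HPβCD unless otherwise noted. Other formulations were the hydrochloride salt in saline, the micronized free base in 20% HPβCD or corn oil (po) with saline for iv, or the hydrochloride salt in 0.4% methyl cellulose (po).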

Data set [3] is described as follows: Maximal plasma concentration in nude mice after 25 mg/kg oral dose. Type of data set: ADME, organism-based. More on the design: dose 25 mg/kg, route oral. The conditions noted are these: mouse. The essentials: as §1
Data set [4] in a line: In vivo antitumor efficacy in nude mice by injecting a dose of 25 mg/kg, as HCl salt in saline solution, iv and the serum half-life was determined. The data set is classed as ADME, organism-based. More on the design: dose 25 mg/kg, route intravenous. The conditions noted are these: mouse.
Data set [5] in a line: In vivo antitumor efficacy in nude mice 0-24 hr after intravenous dose of 25 mg/kg expressed as Area under the curve. More on the design: time < 24 hr, dose 25 mg/kg, route intravenous. The conditions noted are these: mouse. Type of data set: ADME, organism-based. In short, it runs like this:
as §1

Data set [6] in a line: Oral bioavailability in mouse (nude) (dose of 25 mg/kg). Type of data set: ADME, organism-based. The conditions noted are these: in vivo. In short, it runs like this: as §1
Data set [7] can be described thus: In vivo antitumor efficacy in nude mice 0-24 hr after iperoral dose of 25 mg/kg expressed as Area under the curve. The data set is classed as ADME, organism-based. More on the design: time < 24 hr, dose 25 mg/kg. The conditions noted are these: mouse, po. The essentials: as §1
The nature of data set [8]: In vivo antitumor efficacy in cynomolgus monkeys by injecting a dose of 10 mg/kg, as HCl salt in saline solution, perorally and the total drug exposure was determined (0-8 hr). Type of data set: ADME, organism-based, Macaca fascicularis. Also on record: time < 8 hr, dose 10 mg/kg, route oral. The conditions noted are these: cynomolgus monkey, po. The essentials: as §1

A short description of data set [9]: In vivo antitumor efficacy in nude mice by injecting a dose of 25 mg/kg iv and serum half-life was determined. Type of data set: ADME, organism-based. More on the design: dose 25 mg/kg, route intravenous. The conditions noted are these: mouse. In short, it runs like this: as §1
A short description of data set [10]: In vivo antitumor efficacy in nude mice 0-24 hr after peroral dose of 25 mg/kg expressed as Area under the curve. Also on record: time < 24 hr, dose 25 mg/kg, route oral. The data set is classed as ADME, organism-based. The conditions noted are these: nude, mouse, po. The essentials: as §1
A further data set relates to Cynomolgus monkey. The experiment in a line: In vivo antitumor efficacy after peroral dose of 10 mg/kg in cynomolgus monkeys expressed as duration for which compound was present above IC50. Also on record: dose 10 mg/kg, route oral. The conditions noted are these: po. The data set is classed as ADME, organism-based, Macaca fascicularis. In short, it runs like this: as §1

A further data set has as its system Mus musculus. The experiment in a line: In vivo antitumor efficacy after peroral dose of 25 mg/kg in mice expressed as duration for which compound was present above IC50. Type of data set: ADME, organism-based. Also on record: dose 25 mg/kg, route oral. The conditions noted are these: po. In short, it runs like this:
as §1

Data set [11] concerns the target geranylgeranyltransferase type-I (Rattus norvegicus, UniProt P53610+Q04631). The experiment in a line: Inhibition of rat Geranylgeranyl transferase (GGPT). The data set is classed as protein-complex assay.
Data set [12] is described as follows: In vivo antitumor efficacy expressed as maximum plasma concentration 0.4 hr after a peroral dose of 25 mg/kg in cynomolgus monkeys. Type of data set: ADME, organism-based, Macaca fascicularis. More on the design: dose 25 mg/kg, route oral. The conditions noted are these: cynomolgus monkey, po. The essentials:
as §1

A short description of data set [13]: In vivo antitumor efficacy peroral dose of 25 mg/kg expressed as duration for which compound was present above IC50. The data set is classed as ADME, organism-based. More on the design: dose 25 mg/kg, route oral. The conditions noted are these: po. The essentials: as §1
Data set [14] concerns the target T1, Protein farnesyltransferase. The experiment in a line: Inhibition of Farnesyltransferase from Ras-CVLS or Ras-CVLL in Cos-7 monkey kidney cells. The data set is classed as cell-based, Chlorocebus aethiops.
Data set [15] can be described thus: Maximal plasma concentration in cynomolgus monkeys after 10 mg/kg oral dose. Type of data set: ADME, organism-based, Macaca fascicularis. More on the design: dose 10 mg/kg, route oral. The conditions noted are these: cynomolgus monkey, plasma. In short, it runs like this:
as §1

Data set [16] can be described thus: In vivo antitumor efficacy expressed as plasma area under the curve 0.4 hr after a peroral dose of 25 mg/kg in nude mice. The data set is classed as ADME, organism-based. Also on record: time < 0.4 hr, dose 25 mg/kg, route oral. The conditions noted are these: mouse, po. The essentials: as §1
Data set [17] in a line: In vivo antitumor efficacy expressed as plasma area under the curve 0.4 hr after iv dose of 25 mg/kg in nude mice. Type of data set: ADME, organism-based. More on the design: time < 0.4 hr, dose 25 mg/kg, route intravenous. The essentials:
as §1

Data set [18] deals with T1, Protein farnesyltransferase. The experiment in a line: In vitro inhibition of farnesyltransferase farnesylation of H-ras at […].

In general, IC50 refers to the point on the concentration scale where inhibition reaches its midpoint. A word on the Cmax: it is the maximum level reached in the sampled fluid or tissue. Usually half-life stands for how long it takes for the measured level to halve. The term AUC denotes concentration integrated over time. What is called bioavailability is the share of a dose that reaches the circulation, judged against a reference dose that is usually intravenous. Regarding `O=C(Cc1cc[n+]([O-])cc1)N1CCN([C@@H]2c3ccc(Cl)cc3CCc3cccnc32)CC1`, the half-inhibitory concentration (IC50) in data set [1] was 1.2 µM. Besides, the “Time above IC50” value in [2] is 2 h. Also, the peak concentration (Cmax) in [3] is 3000 nM. The half-life in data set [4] was 1.1 h. Also, the area under the curve (AUC) at 24 h in [5] turned out to be 11300 ng·h/mL; in [7] it was 6000 ng·h/mL. This molecule also came in with a bioavailability in data set [6] of 53%.
Regarding `O=C(Cc1cc[n+]([O-])cc1)N1CCN([C@@H]2c3ccc(Cl)cc3CCc3cc(Br)cnc32)CC1`, in data set [8], the AUC at 8 h came to 9100 ng·h/mL. The half-life in data set [9] is 1.18 h. Also, the Cmax came out at 25000 nM in data set [3] and 1800 nM in data set [12]. Besides, the area under the curve (AUC) at 24 h in data set [5] turned out to be 27100 ng·h/mL; in data set [10], 31900 ng·h/mL. In data set [6], this molecule registered a bioavailability of 100%. In addition, the “Time above IC50” value in the data set with Cynomolgus monkey was found to be 12 h; in the data set on Mus musculus it was 7 h. The half-inhibitory concentration (IC50) in data set [11] was over 38 µM.
Take `O=C(Cc1ccc[n+]([O-])c1)N1CCN(C2c3ccc(Cl)cc3CCc3cc(Br)cnc32)CC1` (stereo not given): the half-life in data set [9] was 1 h. Further, in data set [3], the highest level (Cmax) was 45400 nM. Also, the area under the curve (AUC) at 24 h amounted to 24000 ng·h/mL in data set [5] and 34800 ng·h/mL in [10]. Besides, the “Time above IC50” value in data set [13] worked out at 6 h. For the same molecule, the bioavailability in [6] was determined as 100%.
Take `O=C(Cc1cc[n+]([O-])cc1)N1CCN(C2c3ccc(Cl)cc3C=Cc3cc(Br)cnc32)CC1` (stereo not given): the midpoint of inhibition in data set [14], the IC50, lay at 0.35 µM. Also, the AUC at 24 h in data set [5] turned out to be 11700 ng·h/mL. The Cmax in data set [15] is 1900 nM. In the data set with Cynomolgus monkey, the “Time above IC50” value is 31 h.
`O=C(Cc1ccncc1)N1CCN(C2c3ccc(Cl)cc3CCc3cccnc32)CC1` (stereo not given) had a half-life in data set [9] of 0.2 h. This molecule yielded a Cmax in data set [3] of 900 nM. Also, the “Time above IC50” value in data set [13] was found to be 1 h. In addition, in data set [6], the bioavailability is 13%. For the same molecule, the AUC at 0.4 h in [16] stood at 240 ng·h/mL; in [17] it was 1800 ng·h/mL. In [11], the IC50 was over 46 µM.
In general, inhibition refers to the change of the read-out against control, counted positive when it falls. Regarding `CN(C(=O)N1CCN(C2c3ccc(Cl)cc3CCc3cccnc32)CC1)c1ccncc1` (stereo not given), the inhibition in data set [18] came out at 0%.
